One data set relates to rmGlu5. As to conditions: CHO or HEK293 cells expressing rmGlu5; cited from earlier work.
The target of a further data set is A809V/rmGlu5 (Rattus norvegicus, UniProt P31424, A809V). It is filed as cell-based. As to conditions: VU0357121 at 1 μM; transiently transfected HEK293. A digest of the protocol: (§1)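 HEK293 cells were transiently transfected with mutant rat mGlu5 cDNA using FuGENE 6, plated the next day and assayed the following day. Cells were Fluo4-AM loaded in HBSS/HEPES/probenecid at pH 7.4. Vehicle or a fixed 1 μM PAM was added, then increasing glutamate. Calcium fluorescence was read for 160 s. Glutamate concentration–response curves were fitted by nonlinear regression to compare EC50 values.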
Sequence of A809V/rmGlu5 (P31424 21-1203 A809V): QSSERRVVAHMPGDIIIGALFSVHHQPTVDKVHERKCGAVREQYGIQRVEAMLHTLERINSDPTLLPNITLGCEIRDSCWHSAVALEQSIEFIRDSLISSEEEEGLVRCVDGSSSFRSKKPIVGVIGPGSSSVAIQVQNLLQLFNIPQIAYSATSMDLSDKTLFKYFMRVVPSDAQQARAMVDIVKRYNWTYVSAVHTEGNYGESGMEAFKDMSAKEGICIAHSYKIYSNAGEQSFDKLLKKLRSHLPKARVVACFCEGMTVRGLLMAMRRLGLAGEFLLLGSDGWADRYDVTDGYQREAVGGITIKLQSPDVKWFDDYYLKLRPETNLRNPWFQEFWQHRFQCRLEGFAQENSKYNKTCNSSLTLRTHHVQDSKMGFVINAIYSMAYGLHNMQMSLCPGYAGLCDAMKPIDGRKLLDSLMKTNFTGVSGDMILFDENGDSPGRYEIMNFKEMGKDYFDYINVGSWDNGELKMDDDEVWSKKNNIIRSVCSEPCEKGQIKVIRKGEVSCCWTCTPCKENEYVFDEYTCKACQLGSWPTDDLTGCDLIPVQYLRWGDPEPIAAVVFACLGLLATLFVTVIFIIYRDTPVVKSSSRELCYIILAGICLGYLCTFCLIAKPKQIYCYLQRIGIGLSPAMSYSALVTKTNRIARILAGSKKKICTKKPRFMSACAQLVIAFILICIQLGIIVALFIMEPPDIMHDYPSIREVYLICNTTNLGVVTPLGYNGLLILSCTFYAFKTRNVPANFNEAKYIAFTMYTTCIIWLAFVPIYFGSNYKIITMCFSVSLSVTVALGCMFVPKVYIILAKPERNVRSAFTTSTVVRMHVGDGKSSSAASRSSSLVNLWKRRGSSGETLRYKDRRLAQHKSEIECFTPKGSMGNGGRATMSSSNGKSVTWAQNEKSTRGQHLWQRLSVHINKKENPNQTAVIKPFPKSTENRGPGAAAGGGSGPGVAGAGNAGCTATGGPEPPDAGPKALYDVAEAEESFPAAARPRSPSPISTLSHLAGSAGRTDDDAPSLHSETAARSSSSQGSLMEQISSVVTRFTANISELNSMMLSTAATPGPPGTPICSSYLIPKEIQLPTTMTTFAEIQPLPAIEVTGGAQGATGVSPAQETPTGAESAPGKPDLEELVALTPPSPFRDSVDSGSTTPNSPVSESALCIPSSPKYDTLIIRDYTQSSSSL

The target in a further data set is F585I/rmGlu5 (Rattus norvegicus, UniProt P31424, F585I). It is filed as cell-based. As to conditions: VU0357121 at 1 μM; transiently transfected HEK293. The method in brief:
as §1

In data set [1] the target is T1, rat mGlu5 (Rattus norvegicus, UniProt P31424). Description: Antagonist. It is filed as cell-based. As to conditions: 10 μM test compound. The method in brief:
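HEK293 cells stably expressing rat mGlu5 were plated in glutamate/glutamine-free medium 24 h ahead. Cells were loaded with 2 μM Fluo4-AM in HBSS with 2.5 mM probenecid and 20 mM HEPES, pH 7.4, for 45 min at 37 °C. Vehicle or 10 μM test compound went in at 19 s, then ~EC80 glutamate at 109 s. Fluorescence was read for 160 s and normalized to the 100 μM glutamate maximum. Three experiments were run in triplicate, mean ± SEM.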

Data set [2] addresses T1, rat mGlu5. Format: cell-based. The method in brief:
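Rat mGlu5 HEK293 stable cells, plated at 30,000/well in glutamate/glutamine-free medium (dialysed FBS) ≥24 h. Loaded 45 min at 37 °C with 2 μM Fluo4-AM in HBSS, 20 mM HEPES, 2.5 mM probenecid, pH 7.4. Increasing test compound added at 19 s, EC20 glutamate at 109 s. Fluorescence read for 160 s. EC50 from curve fits.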

Data set [3] concerns the target T1, rat mGlu5. Description: Single-point PAM screen, potentiation of EC20 glutamate calcium response. Particulars: 1 μM test compound. Format: cell-based. A digest of the protocol: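 HEK293 cells stably expressing rat mGlu5 were plated at 30,000/well in glutamate/glutamine-free medium about 24 h ahead. Cells were loaded with 2 μM Fluo4-AM for 45 min at 37 °C in HBSS/HEPES/probenecid (pH 7.4). Vehicle or 1 μM test compound was added at 19 s, then glutamate at EC20 at 109 s. Fluorescence recorded for 160 s.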

For another data set, the target named is rat mGlu3 (Rattus norvegicus, UniProt P31422). Kind of data set: Selectivity fold-shift, GIRK thallium flux in HEK/GIRK cells. It is filed as cell-based. As to conditions: 30 μM test compound. The method in brief:
(§2)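 HEK cell lines expressing GIRK plus rat mGlu2, 3, 4, 7 or 8 or human mGlu6 were plated overnight at 37 °C. Cells were loaded with 1 μM Fluozin2-AM for 1 h at room temperature. Vehicle or 30 μM test compound was added, then varying glutamate 2.5 min later in thallium buffer (12 mM thallium sulfate). Glutamate curves were fitted by nonlinear regression. Three experiments were run in duplicate or triplicate, mean ± SEM.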

For the next data set, the target named is rat mGlu4 (Rattus norvegicus, UniProt P31423). The description is as above. Particulars: 30 μM test compound. Format: cell-based. A digest of the protocol: as §2
Sequence of rat mGlu4 (P31423 33-912): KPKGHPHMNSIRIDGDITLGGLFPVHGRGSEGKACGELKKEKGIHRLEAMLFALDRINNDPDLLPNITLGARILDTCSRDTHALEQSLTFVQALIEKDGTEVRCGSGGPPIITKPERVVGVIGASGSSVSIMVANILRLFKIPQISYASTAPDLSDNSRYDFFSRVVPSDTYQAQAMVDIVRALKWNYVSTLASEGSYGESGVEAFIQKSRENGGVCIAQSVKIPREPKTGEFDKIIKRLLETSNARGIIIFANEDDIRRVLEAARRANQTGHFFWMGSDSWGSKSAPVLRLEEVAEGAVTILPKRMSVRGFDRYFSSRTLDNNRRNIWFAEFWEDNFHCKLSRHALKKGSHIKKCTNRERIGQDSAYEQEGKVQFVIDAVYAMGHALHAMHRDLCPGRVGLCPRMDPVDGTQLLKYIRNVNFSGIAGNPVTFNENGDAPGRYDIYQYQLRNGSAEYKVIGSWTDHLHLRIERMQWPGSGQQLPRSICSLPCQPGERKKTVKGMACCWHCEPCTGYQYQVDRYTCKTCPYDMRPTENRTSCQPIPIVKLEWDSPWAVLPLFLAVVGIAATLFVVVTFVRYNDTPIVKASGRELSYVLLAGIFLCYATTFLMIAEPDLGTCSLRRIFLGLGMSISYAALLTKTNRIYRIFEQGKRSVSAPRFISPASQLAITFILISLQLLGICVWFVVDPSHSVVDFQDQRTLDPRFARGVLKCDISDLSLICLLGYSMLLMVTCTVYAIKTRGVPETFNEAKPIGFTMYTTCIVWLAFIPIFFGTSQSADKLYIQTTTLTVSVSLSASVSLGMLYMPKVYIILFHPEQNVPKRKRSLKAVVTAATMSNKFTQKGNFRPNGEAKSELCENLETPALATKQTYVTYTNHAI
For another data set, the target named is rat mGlu7 (Rattus norvegicus, UniProt P35400). The data set is described as above. Format: cell-based. Particulars: 30 μM test compound. A digest of the protocol:
as §2

The target of a further data set is rat mGlu1 (Rattus norvegicus, UniProt P23385). Kind of data set: Selectivity fold-shift, calcium assay in HEK293 cells expressing mGlu1. As to conditions: 30 μM test compound. It is filed as cell-based. A digest of the protocol:
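HEK293 cells stably expressing rat mGlu1, handled as for mGlu5 cells: plated in glutamate/glutamine-free medium, loaded with 2 μM Fluo4-AM (45 min, 37 °C, pH 7.4, with probenecid). Vehicle or 30 μM test compound added, then increasing glutamate concentrations. Fluo-4 fluorescence read on FlexStation over 160 s. Concentration-response curves fit by nonlinear regression.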

Another data set deals with human mGlu6 (Homo sapiens, UniProt O15303). Description: Selectivity fold-shift, GIRK thallium flux in HEK/GIRK cells. It is filed as cell-based. As to conditions: 30 μM test compound. A digest of the protocol: as §2
Sequence of human mGlu6 (O15303 25-877): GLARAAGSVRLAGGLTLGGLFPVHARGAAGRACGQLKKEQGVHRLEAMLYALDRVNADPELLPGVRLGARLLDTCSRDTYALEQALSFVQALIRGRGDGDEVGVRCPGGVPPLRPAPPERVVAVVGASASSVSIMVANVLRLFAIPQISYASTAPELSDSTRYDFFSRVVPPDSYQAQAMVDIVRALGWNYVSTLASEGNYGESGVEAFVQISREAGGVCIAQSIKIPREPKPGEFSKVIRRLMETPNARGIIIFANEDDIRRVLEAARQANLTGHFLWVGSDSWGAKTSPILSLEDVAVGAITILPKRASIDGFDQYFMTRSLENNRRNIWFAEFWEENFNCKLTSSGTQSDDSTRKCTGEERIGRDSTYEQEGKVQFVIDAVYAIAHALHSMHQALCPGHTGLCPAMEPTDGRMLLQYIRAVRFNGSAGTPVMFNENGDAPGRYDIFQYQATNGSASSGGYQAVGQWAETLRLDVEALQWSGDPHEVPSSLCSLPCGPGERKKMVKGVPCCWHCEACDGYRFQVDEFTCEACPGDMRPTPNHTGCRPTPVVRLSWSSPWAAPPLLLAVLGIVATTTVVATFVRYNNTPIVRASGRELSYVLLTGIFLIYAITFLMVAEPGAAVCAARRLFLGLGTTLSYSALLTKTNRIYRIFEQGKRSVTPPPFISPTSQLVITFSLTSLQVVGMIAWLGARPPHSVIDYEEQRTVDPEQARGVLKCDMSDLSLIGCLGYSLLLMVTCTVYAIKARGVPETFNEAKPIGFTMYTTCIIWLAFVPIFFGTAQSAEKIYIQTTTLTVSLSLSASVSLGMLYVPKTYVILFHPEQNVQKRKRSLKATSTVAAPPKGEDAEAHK
Another data set addresses rat mGlu8 (Rattus norvegicus, UniProt P70579). Described as above. Particulars: 30 μM test compound. Format: cell-based. The method in brief:
as §2

The next data set addresses rat mGlu2 (Rattus norvegicus, UniProt P31421). The description is as above. Format: cell-based. Particulars: 30 μM test compound. The method in brief: as §2
A further data set in a line: Solubility in assay. Format: physicochemical. As to conditions: above 30 μM in assay.
Data set [4] deals with T1, rat mGlu5. Format: cell-based. Particulars: 10 μM test compound with VU0357121 50 nM, EC20 glutamate. A digest of the protocol: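 Same Fluo4 calcium-flux protocol in rat mGlu5 HEK293 cells. Test compound (10 μM) or vehicle co-applied with reference mGlu5 PAM (50 nM) from one 4× solution, followed by EC20 glutamate. Fluorescence recorded 160 s. Groups compared with EC20 + PAM + vehicle control by one-way ANOVA with Dunnett's test.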

The target of data set [5] is T1, rat mGlu5. It is filed as cell-based. Particulars: VU0365396 30 μM, EC20 glutamate.

Results on 12 molecules are retold here after article PMC2957851 (ACS Chemical Neuroscience, 2010).

Entries after “also recorded” stand apart in the source; their conditions may differ.

T1 sequence (P31424 21-1203): as the sequence (P31424 21-1203 A809V) above, with V789A counted along it
Sequence of F585I/rmGlu5 (P31424 21-1203 F585I): as the sequence (P31424 21-1203 A809V) above, with F565I, V789A counted along it
Sequence of rat mGlu1 (P23385 19-1199): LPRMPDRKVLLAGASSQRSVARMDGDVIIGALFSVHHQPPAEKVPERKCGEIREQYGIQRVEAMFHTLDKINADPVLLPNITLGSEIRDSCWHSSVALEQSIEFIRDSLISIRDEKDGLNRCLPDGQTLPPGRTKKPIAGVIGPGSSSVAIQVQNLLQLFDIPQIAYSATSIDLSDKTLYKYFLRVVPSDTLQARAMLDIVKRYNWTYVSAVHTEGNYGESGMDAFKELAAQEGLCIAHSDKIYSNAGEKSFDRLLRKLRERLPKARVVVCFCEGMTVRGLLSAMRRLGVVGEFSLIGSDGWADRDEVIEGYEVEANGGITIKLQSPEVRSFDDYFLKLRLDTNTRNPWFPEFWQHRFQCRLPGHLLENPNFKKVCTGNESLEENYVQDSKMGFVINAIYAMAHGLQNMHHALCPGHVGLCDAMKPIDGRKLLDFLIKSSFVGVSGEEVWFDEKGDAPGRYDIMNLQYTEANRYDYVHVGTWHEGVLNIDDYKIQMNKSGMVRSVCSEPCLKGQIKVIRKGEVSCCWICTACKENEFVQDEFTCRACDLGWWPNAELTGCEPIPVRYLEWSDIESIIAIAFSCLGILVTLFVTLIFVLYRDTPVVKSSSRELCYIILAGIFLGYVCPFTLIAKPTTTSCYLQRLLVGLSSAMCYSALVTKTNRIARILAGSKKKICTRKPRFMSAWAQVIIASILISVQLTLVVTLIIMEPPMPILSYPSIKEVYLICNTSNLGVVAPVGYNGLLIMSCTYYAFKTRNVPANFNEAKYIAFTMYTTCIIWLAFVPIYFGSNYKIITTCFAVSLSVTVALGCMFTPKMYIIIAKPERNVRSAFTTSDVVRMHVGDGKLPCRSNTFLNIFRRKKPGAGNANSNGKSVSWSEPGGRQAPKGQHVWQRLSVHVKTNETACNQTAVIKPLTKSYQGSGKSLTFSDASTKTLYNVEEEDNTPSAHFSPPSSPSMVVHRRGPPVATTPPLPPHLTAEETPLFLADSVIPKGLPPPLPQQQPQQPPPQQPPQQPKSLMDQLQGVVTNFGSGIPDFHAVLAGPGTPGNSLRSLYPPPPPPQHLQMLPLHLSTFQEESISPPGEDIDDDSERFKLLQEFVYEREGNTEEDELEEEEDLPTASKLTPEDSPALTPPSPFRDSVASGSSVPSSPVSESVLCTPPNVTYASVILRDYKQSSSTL
Sequence of rat mGlu8 (P70579 34-908): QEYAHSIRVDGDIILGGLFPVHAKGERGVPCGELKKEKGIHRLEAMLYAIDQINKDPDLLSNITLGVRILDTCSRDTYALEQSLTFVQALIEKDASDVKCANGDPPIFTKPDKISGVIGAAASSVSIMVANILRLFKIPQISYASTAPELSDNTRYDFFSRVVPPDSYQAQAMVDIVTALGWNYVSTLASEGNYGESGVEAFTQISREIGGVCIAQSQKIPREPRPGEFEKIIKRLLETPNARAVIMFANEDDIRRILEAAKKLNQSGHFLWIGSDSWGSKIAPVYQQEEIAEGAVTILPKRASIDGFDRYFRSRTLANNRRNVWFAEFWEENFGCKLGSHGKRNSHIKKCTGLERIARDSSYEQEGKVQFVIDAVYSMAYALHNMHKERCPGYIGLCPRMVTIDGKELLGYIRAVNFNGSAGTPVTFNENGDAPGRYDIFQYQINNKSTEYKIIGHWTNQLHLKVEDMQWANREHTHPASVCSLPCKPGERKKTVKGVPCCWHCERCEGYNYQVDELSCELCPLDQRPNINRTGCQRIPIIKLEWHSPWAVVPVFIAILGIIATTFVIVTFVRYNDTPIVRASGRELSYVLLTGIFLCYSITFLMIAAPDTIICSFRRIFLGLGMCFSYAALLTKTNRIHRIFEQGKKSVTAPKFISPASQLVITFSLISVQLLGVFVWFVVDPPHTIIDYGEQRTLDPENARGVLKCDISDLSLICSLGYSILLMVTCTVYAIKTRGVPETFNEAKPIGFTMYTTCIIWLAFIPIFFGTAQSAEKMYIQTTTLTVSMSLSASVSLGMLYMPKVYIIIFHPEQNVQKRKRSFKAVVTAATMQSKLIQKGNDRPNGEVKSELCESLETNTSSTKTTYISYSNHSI

On to `O=C(c1ccc(F)cc1)N1CCC[C@H](c2nc(-c3ccccn3)no2)C1` [(S)-FPOPM, (S)-(4-fluorophenyl)(3-(3-(pyridin-2-yl)-1,2,4-oxadiazol-5-yl)piperidin-1-yl)methanone], for which, in the data set with rmGlu5, the “intrinsic agonist activity at rmGlu5” value is “have no effect on mGlu5 alone”.
For the molecule `O=C(c1ccc(F)cc1)N1CCC[C@H](c2nc(-c3cccs3)no2)C1` [(S)-FTOPM, (S)-(4-fluorophenyl)(3-(3-(thiophen-2-yl)-1,2,4-oxadiazol-5-yl)piperidin-1-yl)methanone], the “intrinsic agonist activity at rmGlu5” value in the data set with rmGlu5 is reported as “display intrinsic agonist activity at moderate to high concentrations”.
For `N#Cc1cccc(C(=O)Nc2cc(-c3ccccc3)nn2-c2ccccc2)c1` [CDPPB, 3-cyano-N-(1,3-diphenyl-1H-pyrazol-5-yl)benzamide], in the data set on rmGlu5, the “intrinsic agonist activity at rmGlu5” value was “display intrinsic agonist activity at moderate to high concentrations”.
On to `O=C(Nc1ccc(Cl)cc1CN1C(=O)c2ccccc2C1=O)c1ccccc1O` [CPPHA, N-{4-chloro-2-[(1,3-dioxo-1,3-dihydro-2H-isoindol-2-yl)methyl]phenyl}-2-hydroxybenzamide], for which the “PAM response at the A809V/rmGlu5 mutant” value on A809V/rmGlu5 is given as “but not CPPHA is lost”. Moreover, the “intrinsic agonist activity at rmGlu5” value with rmGlu5 was “have no effect on mGlu5 alone”. At F585I/rmGlu5, the “PAM response at the F585I/rmGlu5 mutant” value was “is lost”.
As for `Cc1cccc(C#Cc2ccccc2)n1` [MPEP, 2-methyl-6(phenylethynyl)pyridine, reference compound], the “inhibition of the effect of EC80 glutamate on mGlu5” value against rat mGlu5 [1] is “blockade”.
With `CNc1ncc(C#Cc2ccccc2)cn1` [MPPA, N-methyl-5-(phenylethynyl)pyrimidin-2-amine], the “intrinsic agonist activity at rmGlu5” value with rmGlu5 is given as “have no effect on mGlu5 alone”.
At rat mGlu5 [2], `CCCOc1ccc(C(=O)Nc2ccc(Cl)cn2)cc1` [VU0001850, N-(5-chloropyridin-2-yl)-4-propoxybenzamide] came in with a 50% effective concentration (EC50) of 1300 nM. The “potentiation of response to suboptimal (EC20) glutamate” value (shortened to “potentiation of response to suboptimal”) on rat mGlu5 [3] is “potentiated the response to glutamate at submicromolar concentrations”.
`CCCCOc1ccc(C(=O)Nc2ccccc2F)cc1` [VU0040237, 4-butoxy-N-(2-fluorophenyl)benzamide] gave an EC50 at rat mGlu5 [2] of 350 nM. In addition, the “potentiation of response to suboptimal” value on rat mGlu5 [3] is “potentiated the response to glutamate at submicromolar concentrations”.
On the same counts, the results for `CCCCOc1ccc(C(=O)Nc2ccc(Cl)cn2)cc1` [VU0125936, 4-butoxy-N-(5-chloropyridin-2-yl)benzamide] are 664 nM and “potentiated the response to glutamate at submicromolar concentrations”.
For `CCCCOc1ccc(C(=O)Nc2ccc(F)cc2F)cc1` [VU0357121, 4-butoxy-N-(2,4-difluorophenyl)benzamide], at rat mGlu3, the “modulation of agonist response (PAM activity) at mGlu3” value was “does not have PAM activity”. In addition, at rat mGlu4, the “modulation of agonist response (PAM activity) at mGlu4” value was “does not have PAM activity”. The “modulation of agonist response (PAM activity) at mGlu7” value on rat mGlu7 is given as “does not have PAM activity”. Moreover, the “effect on glutamate concentration-response curve at mGlu1” value on rat mGlu1 was “weak inhibition of glutamate responses at mGlu1”. Besides, on rat mGlu5 [2] (versus VU0040237), the “increase in potency over the HTS hit” value came to 10 fold. At A809V/rmGlu5, the “PAM response at the A809V/rmGlu5 mutant” value is given as “inhibited the ability of VU0357121 to shift the glutamate concentration−response curve; also recorded: led to an inhibition of VU0357121 activity”. Further, the “PAM response at the F585I/rmGlu5 mutant” value at F585I/rmGlu5 was “had no effect on its function”. In addition, the “potentiation of response to suboptimal” value on rat mGlu5 [3] was “potentiated the response to glutamate at submicromolar concentrations”. On human mGlu6, the “modulation of agonist response (PAM activity) at mGlu6” value was “does not have PAM activity”. Also, the “modulation of agonist response (PAM activity) at mGlu8” value at rat mGlu8 is “does not have PAM activity”. For the same molecule, the “inhibition of the effect of EC80 glutamate on mGlu5” value against rat mGlu5 [1] is “did not inhibit the effect of glutamate on mGlu5”. For the same molecule, the “modulation of agonist response (PAM activity) at mGlu2” value at rat mGlu2 is “does not have PAM activity”.
Regarding `CCCCOc1ccc(C(=O)Nc2c(F)cccc2F)cc1` [VU0365396, 4-butoxy-N-(2,6-difluorophenyl)benzamide], the solubility result in “Solubility in assay” is on record as “limitations with solubility precluded studies with higher concentrations”. Besides, the “inhibition of VU0357121 PAM activity” value against rat mGlu5 [4] is on record as “caused the most robust inhibition; also recorded: induces the most robust inhibition of VU0357121 effects”. For the same molecule, on rat mGlu5 [5], the “effect of VU0365396 on CPPHA-induced potentiation” value is given as “had no effect on CPPHA-induced potentiation of mGlu5 responses; also recorded: has no effect on CPPHA activity” and the “effect of VU0365396 on the VU0357121 CRC” value is listed as “induced a parallel rightward shift in the VU0357121 CRC; also recorded: induces a parallel rightward shift in the VU0357121 concentration−response curve”.
In the case of `O=C(Nc1cc(-c2ccccc2)nn1-c1ccccc1)c1ccc([N+](=O)[O-])cc1` [VU-29, 4-nitro-N-(1,3-diphenyl-1H-pyrazol-5-yl)benzamide, reference compound], the “PAM response at the A809V/rmGlu5 mutant” value on A809V/rmGlu5 is recorded as “is lost”. The “PAM response at the F585I/rmGlu5 mutant” value on F585I/rmGlu5 is “but not VU29 is lost”.
